pIC50: −log10 of the molar value. Values after ≈ are worked out from the molar mass of the structure shown.
Legend:
[1] = Protection index, ratio of IC50 for HepG2 cells to MIC for Mycobacterium tuberculosis H37Rv
[2] = tested on: Vero; assay: Cytotoxicity against African green monkey Vero cells after 72 hrs by MTT assay; assay type: cell-based; settings: Chlorocebus sabaeus
[3] = tested on: Mycobacterium tuberculosis; assay: Antitubercular activity against Mycobacterium tuberculosis H37Rv ATCC 25618 after 6 days by resazurin dye based assay; assay type: functional; settings: H37Rv ATCC 25618, 144 h
[4] = Half life in mouse microsomes; assay type: ADME, Microsome
[5] = Protection index, ratio of IC50 for African green monkey Vero cells to MIC for Mycobacterium tuberculosis H37Rv
[6] = tested on: HepG2; assay: Cytotoxicity against human HepG2 cells after 48 hrs by CellTiter-Glo assay; assay type: cell-based; settings: HepG2, 48 h
[7] = tested on: Candida albicans; assay: Antifungal activity against Candida albicans ATCC 90028 at 32 ug/ml after 24 hrs; assay type: functional; settings: ATCC 90028, 24 h
[8] = tested on: Mycobacterium tuberculosis; assay: Antitubercular activity against Mycobacterium tuberculosis H37Rv after 5 days by microplate alamar blue assay; assay type: functional; settings: 120 h
[9] = tested on: Staphylococcus aureus; assay: Antimicrobial activity against gram-positive Staphylococcus aureus ATCC 43300 at 32 ug/ml after 18 hrs; assay type: functional; settings: ATCC 43300, 18 h
Summary of the method: (§1)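 Whole-cell growth inhibition screen at a single final concentration of 32 µg/mL, in duplicate on different plates, with 0.3% DMSO final. Bacteria grown overnight in cation-adjusted Mueller Hinton broth at 37°C, diluted 40-fold, and grown 1.5-3 h to mid-log. Wells seeded at 5×10^5 CFU/mL and incubated 18 h at 37°C without shaking. OD600 read; percent inhibition calculated against media-only and untreated-bacteria controls on the same plate. Colistin (Gram-negative) and vancomycin (Gram-positive) were the standards.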

[10] = tested on: Pseudomonas aeruginosa; assay: Antimicrobial activity against gram-negative Pseudomonas aeruginosa ATCC 27853 at 32 ug/ml after 18 hrs; assay type: functional; settings: ATCC 27853, 18 h; summary of the method: as §1
[11] = tested on: Mycobacterium tuberculosis; assay: Antitubercular activity against Mycobacterium tuberculosis H37Rv at 50 ug/ml after 5 days by microplate alamar blue assay relative to control; assay type: functional; settings: 120 h
Summary of the method: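 M. tuberculosis H37Rv tested by microplate alamar blue assay, reading the resazurin-to-resorufin colour change, at an initial 50 µg/ml. Rifampicin and isoniazid were the standards.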

[12] = tested on: Mycobacterium tuberculosis; assay: Antitubercular activity against clinical isolates of Mycobacterium tuberculosis by broth microdilution assay; assay type: functional
[13] = tested on: Klebsiella pneumoniae; assay: Antimicrobial activity against gram-negative Klebsiella pneumoniae ATCC 700603 at 32 ug/ml after 18 hrs; assay type: functional; settings: ATCC 700603, 18 h; summary of the method: as §1
[14] = tested on: Acinetobacter baumannii; assay: Antimicrobial activity against gram-negative Acinetobacter baumannii ATCC 19606 at 32 ug/ml after 18 hrs; assay type: functional; settings: ATCC 19606 = CIP 70.34 = JCM 6841, 18 h; summary of the method: as §1
[15] = tested on: Cryptococcus neoformans; assay: Antifungal activity against Cryptococcus neoformans var. grubii ATCC 208821 at 32 ug/ml after 24 hrs; assay type: functional; settings: ATCC 208821, 24 h
Summary of the method: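 Single-concentration antifungal screen at a final 32 µg/mL, n=2 on different plates. Fungi grown 3 days on YPD agar at 30°C; suspension of 1-5×10^6 cells/mL made from five colonies, then diluted in YNB broth. Incubated 35°C for 24 h without shaking. C. albicans read at OD530. C. neoformans read as OD600-570 after resazurin (0.001% final) and a further 2 h at 35°C. Inhibition calculated against on-plate controls; fluconazole was the standard.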

[16] = Drug metabolism in rat liver microsomes after 60 mins; assay type: ADME, microsome; settings: read-out: Drug metabolism
Summary of the method: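 Rat liver microsomes incubated with compound for 60 min. Stability followed as the peak area ratio of compound to internal standard. p-Nitrophenol conversion to p-nitrocatechol served as the positive control.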

[17] = tested on: HepG2; assay: Cytotoxicity against human HepG2 cells after 24 hrs by MTT assay; assay type: cell-based; settings: HepG2, 24 h
Summary of the method: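 HepG2 cells seeded at 25,000-50,000 per well and allowed to adhere about 24 h at 37°C in 5% CO2. Serial dilutions (300, 100, 50, 10, 1, 0.1 µM) added in triplicate and incubated 24 h. MTT added to 10% of the total volume for 2-4 h in the dark. Formazan dissolved in 100% DMSO, absorbance read at 570 nm, and IC50 calculated.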

[18] = Cytotoxicity against African green monkey Vero cells after 72 hrs by sulforhodamine B assay; assay type: cell-based; settings: chlorocebus sabaeus
[19] = tested on: Liver; assay: Drug level in rat liver microsomes treated with p-nitrophenol after 60 mins; assay type: ADME, microsome; settings: 1 h
Summary of the method: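 p-Nitrophenol incubated 60 min with rat liver microsomes as the positive control; its conversion to p-nitrocatechol was measured.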

SMILES | inhibition at 32 µg/mL [7] | MIC95 [8] | inhibition at 32 µg/mL [9] | inhibition at 32 µg/mL [10] | inhibition at 50 µg/mL [11] | further results
COc1ccc(-c2cc(CN3CCSCC3)c(C)n2-c2ccc(F)cc2)cc1 | – | – | – | – | – | Ratio [1]: 127.5 - 1937.5; pIC50 [2]: < 3.52; MIC [3]: 0.2 µM (≈ 0.0793 µg/mL); half-life [4]: < 5 min; Ratio [5]: 127.5 - 1937.5; pIC50 [6]: < 2.62
CSc1ccc(-c2cc(CN3CCSCC3)c(C)n2-c2ccc(F)cc2)cc1 | – | – | – | – | – | Ratio [1]: 127.5 - 1937.5; pIC50 [2]: 4.82; MIC [3]: 0.16 µM (≈ 0.066 µg/mL); half-life [4]: 10 min; Ratio [5]: 127.5 - 1937.5; pIC50 [6]: 5.23
Cc1ccn2c(CN3CCOCC3)c(-c3ccccc3)nc2c1 | 0.89 to 1.68% | 40 µg/mL (≈ 130 µM) | 15.8 to 23.5% | 10.6 to 15.2% | 95% | –
Cc1c(CN2CCN(C)CC2)cc(-c2ccc(Cl)cc2)n1-c1ccc(Cl)cc1 | – | – | – | – | – | Ratio [1]: 127.5 - 1937.5; MIC [3]: 5 µM (≈ 2.07 µg/mL); half-life [4]: > 30 min; MIC [12]: 1.5 µg/mL (≈ 3.62 µM); Ratio [5]: 127.5 - 1937.5; pIC50 [6]: 5.11
Cc1ccc(-c2cc(CN3CCSCC3)c(C)n2-c2ccc(F)cc2)cc1 | – | – | – | – | – | Ratio [1]: 127.5 - 1937.5; pIC50 [2]: 3.75; MIC [3]: 0.16 µM (≈ 0.0609 µg/mL); half-life [4]: 8.2 min; Ratio [5]: 127.5 - 1937.5; pIC50 [6]: 4.62
COc1ccc(-c2nc3ccccc3n2-c2ccc(Cl)cc2)c(OC)c1 | 2.68 to 3.53% | 48.3 µg/mL (≈ 132 µM) | 10.9 to 14.2% | – | 95% | inhibition at 32 µg/mL [13]: 3.25 to 9.39%
Fc1ccc(-c2nc3ccccn3c2CN2CCOCC2)cc1 | 0.63 to 5.39% | 22.2 µg/mL (≈ 71.3 µM) | 22.3 to 30.3% | 11 to 14.3% | 95% | –
COc1ccc(-c2nc3ccccc3n2-c2ccccc2)cc1O | 6.64 to 11.3% | 8 µg/mL (≈ 25.3 µM) | 7.7 to 15.5% | 1.32 to 7.73% | 95% | –
Cc1c(CN2CCOCC2)cc(-c2ccc(C(C)C)cc2)n1-c1ccc(F)cc1 | – | – | – | – | – | pIC50 [2]: 4.30; MIC [3]: 0.12 µM (≈ 0.0471 µg/mL); half-life [4]: > 30 min; pIC50 [6]: 4.82
Cc1ccn2c(CN3CCCCC3)c(-c3ccccc3)nc2c1 | – | 33.7 µg/mL (≈ 110 µM) | – | – | 95% | –
COc1ccc(-c2nc3ccccc3n2-c2ccc(C(C)C)cc2)cc1 | 13.1 to 14.2% | > 50 µg/mL | 6.25 to 12.4% | 6.29 to 15.7% | 68% | inhibition at 32 µg/mL [14]: 23.8 to 36.1%; inhibition at 32 µg/mL [15]: 7.06 to 11%
COc1ccc(-c2nc3ccccc3n2-c2cc(C)ccc2C)cc1 | 1.69 to 4.32% | > 50 µg/mL | 9.57 to 10% | 5.72 to 19.7% | 80% | inhibition at 32 µg/mL [14]: 3.5 to 38.8%
c1ccc(-c2nc3ccccn3c2CN2CCCCC2)cc1 | 2.41 to 3.93% | > 50 µg/mL | 14.8 to 19.4% | 11.4 to 17.7% | 95% | inhibition at 32 µg/mL [14]: 1.56 to 10.4%
COc1ccc(-c2nc3ccccc3n2-c2ccc(F)cc2)cc1 | 1.62 to 1.69% | > 50 µg/mL | 11.6 to 12.7% | 5.18 to 12.8% | 6% | –
c1ccc(-c2nc3ccccn3c2CN2CCOCC2)cc1 | 0.3 to 6.38% | > 50 µg/mL | 26.1 to 28.6% | 9.04 to 16.5% | 95% | inhibition at 32 µg/mL [13]: 2.52 to 13.8%; inhibition at 32 µg/mL [15]: 2.71 to 3.04%
Cc1ccn2c(CN3CCOCC3)c(-c3ccc(F)cc3)nc2c1 | 2.74 to 7.44% | 23.9 µg/mL (≈ 73.5 µM) | 20.1 to 21.8% | 9.71 to 27% | 95% | –
COc1ccc(-c2nc3ccccc3n2-c2cccc(Cl)c2)cc1 | 4.66 to 7.76% | > 50 µg/mL | 14.1 to 16% | 7.07 to 24.5% | 0% | –
Cc1ccc2nc(-c3ccc(F)cc3)c(CN3CCOCC3)n2c1 | 3.4 to 6.17% | 17 µg/mL (≈ 52.2 µM) | 25.1 to 26.2% | – | 95% | –
COc1ccc(-c2nc3ccccc3n2-c2ccc(Cl)cc2)cc1OC | 7.63 to 8.23% | 20.3 µg/mL (≈ 55.6 µM) | 1.03 to 9.81% | – | 95% | metabolised at 1 h [16]: 5%; inhibition at 32 µg/mL [14]: 39.9 to 42.6%; pIC50 [17]: 4.30; GI50 at 72 h [18]: 8.2 µM; inhibition at 32 µg/mL [15]: 0.95 to 4.02%
Oc1ccc(-c2nc(-c3ccccc3)cn2-c2ccccc2)cc1 | – | 17.8 µg/mL (≈ 57 µM) | – | – | 95% | –
COc1ccc(-c2nc3ccccc3n2-c2ccc(Br)cc2)cc1 | 9.75 to 11.7% | > 50 µg/mL | 12.3 to 15% | – | 92% | metabolised at 1 h [16]: 2%; inhibition at 32 µg/mL [14]: 1.56 to 58.1%; pIC50 [17]: 3.95; GI50 at 72 h [18]: 5 µM
COc1ccc(-c2nc3ccccc3n2-c2ccc(Cl)cc2)cc1 | 12.2 to 12.9% | 2.3 µg/mL (≈ 6.87 µM) | – | 1.34 to 9.75% | 95% | metabolised at 1 h [16]: 0%; pIC50 [17]: 3.69; GI50 at 72 h [18]: 29 µM
COc1ccc(-c2nc3ccccc3n2-c2cccc(OC)c2)cc1 | 5.26 to 8.76% | > 50 µg/mL | 7.42 to 20.4% | 9.8 to 11.2% | 14% | inhibition at 32 µg/mL [14]: 19.7 to 59.9%
COc1ccc(-c2nc(-c3ccccc3)cn2-c2ccccc2)cc1 | 17.5 to 26.4% | 20.3 µg/mL (≈ 62.2 µM) | 3.07 to 13.3% | 2.98 to 16.6% | 95% | inhibition at 32 µg/mL [14]: 23.1 to 34.8%
COc1cccc(-c2nc3ccccc3n2-c2ccc(Cl)cc2)c1 | 4.73 to 28.1% | > 50 µg/mL | – | 2.25 to 13% | 67% | inhibition at 32 µg/mL [14]: 49.4 to 50.8%; inhibition at 32 µg/mL [15]: 6.16 to 19.6%
O=[N+]([O-])c1ccc(O)c(O)c1 [4-Nitrocatechol] | – | – | – | – | – | Drug metabolism [19]: Metabolite_Detected
NNC(=O)c1ccncc1 [ISONIAZID] | – | 0.06 to 0.11 µg/mL (≈ 0.438 to 0.802 µM) | – | – | 95% | –
CO[C@H]1/C=C/O[C@@]2(C)Oc3c(C)c(O)c4c(O)c(c(/C=N/N5CCN(C)CC5)c(O)c4c3C2=O)NC(=O)/C(C)=C\C=C\[C@H](C)[C@H](O)[C@@H](C)[C@@H](O)[C@@H](C)[C@H](OC(C)=O)[C@@H]1C [RIFAMPIN] | – | 0.03 to 0.5 µg/mL (≈ 0.0365 to 0.608 µM) | – | – | 95% | –
